Results published in ChEMBL document CHEMBL3763071, “Selective Human Estrogen Receptor Partial Agonists (ShERPAs) for Tamoxifen-Resistant Breast Cancer” (J Med Chem, 2016).
The source made the active and inactive calls. No cut-off for these calls is given here.

Columns and labels:
MCF7:5C [1] = assay: (§1) Antiproliferative activity against tamoxifen resistant human MCF7:5C cells assessed as inhibition of cell growth at 10 nM after 9 days by MTS assay; format: functional
Method in brief: (§2)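 Tamoxifen-resistant MCF-7:5C cells (long-term estrogen-deprived MCF-7:ws8, phenol red-free RPMI with charcoal-dextran FBS) seeded 5000/well overnight, treated at 1, 10 or 100 nM with renewal every 3 days. […] Triplicates in at least three passages.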

[2] = Cytotoxicity against human MCF7:WS8 cells at 0.1 to 1 uM after 3 days by MTT assay; format: cell-based; conditions: mcf7:ws8, 72 h
Estrogen receptor [3] = molecular target: T1, Estrogen receptor (Homo sapiens, UniProt P03372); assay: Agonist activity at estrogen receptor alpha in human MCF7:WS8 cells after 18 hrs by dual luciferase reporter assay; format: cell-based
T1 sequence (P03372 whole entry): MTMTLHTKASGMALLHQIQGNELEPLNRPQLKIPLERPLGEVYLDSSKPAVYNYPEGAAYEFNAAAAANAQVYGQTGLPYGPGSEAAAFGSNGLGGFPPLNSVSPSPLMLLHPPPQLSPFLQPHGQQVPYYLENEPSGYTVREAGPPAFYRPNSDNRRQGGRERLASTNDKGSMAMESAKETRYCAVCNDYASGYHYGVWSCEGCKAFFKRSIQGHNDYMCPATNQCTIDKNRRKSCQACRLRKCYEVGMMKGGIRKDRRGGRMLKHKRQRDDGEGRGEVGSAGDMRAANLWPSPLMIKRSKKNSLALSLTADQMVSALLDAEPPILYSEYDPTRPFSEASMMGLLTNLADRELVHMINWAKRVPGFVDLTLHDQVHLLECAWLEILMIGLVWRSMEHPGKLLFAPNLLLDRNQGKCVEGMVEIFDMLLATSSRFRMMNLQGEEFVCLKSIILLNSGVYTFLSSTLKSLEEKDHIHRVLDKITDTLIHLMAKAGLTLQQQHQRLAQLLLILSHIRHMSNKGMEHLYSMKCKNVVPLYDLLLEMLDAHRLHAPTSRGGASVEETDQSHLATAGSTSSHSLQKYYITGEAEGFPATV

MCF7:5C [4] = assay: (§3) Antiproliferative activity against tamoxifen resistant human MCF7:5C cells assessed as inhibition of cell growth at 1 nM after 9 days by MTS assay; format: functional; method in brief: as §2
[5] = (§4) Antiproliferative activity against tamoxifen resistant human MCF7:5C cells assessed as inhibition of cell growth at 100 nM after 9 days by MTS assay; format: functional; conditions: 216 h; method in brief: as §2
[6] = molecular target: T2, Estrogen receptor (Homo sapiens) (UniProt P03372); assay: Partial agonist activity at biotinylated ERalpha LBD (unknown origin) assessed as increase in SRC3 coactivator recruitment after 1 hr by TR-FRET assay
T2 sequence (whole entry): T1 sequence (P03372 whole entry)
Method in brief: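 Biotinylated ERα LBD (1 nM) premixed with streptavidin-terbium (0.25 nM). Fluorescein-labelled SRC3 was titrated with ligand at 20 μM. Incubation ran 1 h at room temperature in the dark. Read-out was TR-FRET: excitation 340 nm, emission 495 and 520 nm, 100-μs delay. Background from parallel wells without LBD was subtracted, and signal was plotted against log SRC3.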

[7] = as §1; format: functional; conditions: 216 h; method in brief: as §2
Estrogen receptor [8] = molecular target: T1, Estrogen receptor; assay: Partial agonist activity at ERalpha in human MCF7:WS8 cells after 18 hrs by luciferase reporter gene assay; format: cell-based
Method in brief: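 MCF-7:ws8 cells kept in stripped medium 3 days, then transiently co-transfected (6 h) with 3×ERE-firefly luciferase and pRL-TK Renilla plasmids. […] EC50 and Emax derived; mean ± s.e.m. from at least three passages.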

[9] = as §3; format: functional; conditions: 216 h; method in brief: as §2
[10] = molecular target: T2, Estrogen receptor (Homo sapiens); assay: Antagonist activity at ERalpha in human MCF7:WS8 cells assessed as E2-induced ERE activation after 18 hrs by luciferase reporter gene assay; format: cell-based
Method in brief: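 ERE-luciferase reporter in MCF-7:ws8 cells held in stripped medium 3 days, co-transfected with 3×ERE (Xenopus vitellogenin A2)-firefly luciferase and pRL-TK Renilla plasmids for 6 h. […] Average of three passages.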

[11] = molecular target: T2, Estrogen receptor (Homo sapiens); assay: Partial agonist activity at estrogen receptor alpha in human MCF7:WS8 cells at 100 nM after 6 hrs in presence of 100 nM GPR30 inhibitor G15 by luciferase reporter gene assay; format: cell-based
[12] = molecular target: T2, Estrogen receptor (Homo sapiens); assay: Partial agonist activity at biotinylated ERalpha LBD (unknown origin) assessed as inhibition of E2-induced SRC3 coactivator recruitment after 1 hr by TR-FRET assay
MCF7:5C [13] = assay: as §4; format: functional; method in brief: as §2
T47D:A18 = assay: Antitumor activity against tamoxifen resistant human T47D:A18 cells overexpressing PKC-alpha xenografted into BALB/c athymic mouse assessed as reduction in tumor size at 100 mg/kg administered via oral gavage daily measured upto 2 weeks; format: functional, organism-based
Method in brief: (§5)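 T47D:A18/PKCα xenografts established 12 weeks before dosing. Compound given orally at 100 mg/kg daily for 2 weeks in 0.1% Tween 80/10% PEG400/0.5% CMC, plus drinking water replaced by hydrogel suspension at 0.25 mg/mL. Tumor area (length/2 × width/2 × π) by calipers weekly; uteri excised and weighed at sacrifice (control n = 4, treated n = 6).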

Mus musculus = assay: Toxicity in BALB/c athymic mouse xenografted with tamoxifen-resistant human T47D:A18 cells overexpressing PKC-alpha assessed as uterine weight at 100 mg/kg administered via oral gavage daily; format: organism-based; conditions: in vivo; method in brief: as §5

| Compound | inhibition (MCF7:5C [1]) | Activity [2] | EC50 (Estrogen receptor [3]; read-out: EC50) | inhibition (MCF7:5C [4]) | inhibition at 0.1 µM [5] | inhibition at 0.01 µM [7] | inhibition at 0.001 µM [9] | also measured |
| --- | --- | --- | --- | --- | --- | --- | --- | --- |
| Oc1ccc2c(-c3ccc(F)cc3)c(Oc3ccc(F)cc3)sc2c1 | inactive | Non-toxic | 0.0368 µM | inactive | 86.6% | – | – | – |
| Oc1ccc(Oc2sc3cc(O)ccc3c2-c2ccc(F)cc2)cc1 [TTC-352] | – | Non-toxic | 0.0008 µM | – | 123% | 104% | 50.6% | Activity [6]: Active; EC50 (Estrogen receptor [8]): 0.0008 µM; inhibition [10]: Dose-dependent effect; Activity [11]: Active; Activity [12]: Active |
| O=C(c1ccc(C(F)(F)F)cc1)c1c(-c2ccc(F)cc2)sc2cc(O)ccc12 | – | Non-toxic | 0.0615 µM | – | 108% | 69.7% | 55.6% | – |
| Oc1ccc(Oc2c(-c3ccc(F)cc3)sc3cc(O)ccc23)cc1 | inactive | Non-toxic | 0.0062 µM | inactive | – | – | – | inhibition (MCF7:5C [13]): inactive |
| C#Cc1ccc(C(=O)c2sc3cc(O)ccc3c2-c2ccc(F)cc2)cc1 | – | Non-toxic | 0.0053 µM | – | 85.6% | 79.9% | 31.4% | Activity [6]: Active; EC50 (Estrogen receptor [8]): 0.0053 µM; Activity (T47D:A18): Active; inhibition [10]: Dose-dependent effect; Activity [12]: Active |
| CS(=O)(=O)c1ccc(C(=O)c2sc3cc(O)ccc3c2-c2ccc(F)cc2)cc1 | inactive | Non-toxic | 0.436 µM | inactive | 18.9% | – | – | – |
| Oc1ccc2cc(-c3ccc(F)cc3)sc2c1 | – | – | – | – | – | – | – | EC50 (Estrogen receptor [3]): Not Active |
| Oc1ccc2c(-c3ccc(F)cc3)c(Oc3ccc(Cl)cc3)sc2c1 | inactive | Non-toxic | 0.0761 µM | inactive | 30.7% | – | – | EC50 (Estrogen receptor [8]): 0.0761 µM; inhibition [10]: Dose-dependent effect |
| CN(C)c1ccc(C(=O)c2sc3cc(O)ccc3c2-c2ccc(F)cc2)cc1 | – | Non-toxic | 0.0306 µM | – | 111% | 15.1% | 4.1% | – |
| O=C(c1ccc(F)cc1)c1sc2cc(O)ccc2c1-c1ccc(F)cc1 | – | Non-toxic | 0.0185 µM | inactive | 131% | 32.4% | – | – |
| O=C(c1sc2cc(O)ccc2c1-c1ccc(F)cc1)C1CCCCC1 | – | Non-toxic | 0.001 µM | – | 147% | 134% | 21.4% | – |
| Cc1ccc(C(=O)c2sc3cc(O)ccc3c2-c2ccc(F)cc2)cc1 | – | Non-toxic | 0.717 µM | – | 110% | 7.4% | 13.3% | – |
| O=C(c1ccc(O)cc1)c1sc2cc(O)ccc2c1-c1ccc(F)cc1 | – | Non-toxic | 0.0002 µM | – | 100% | 99.8% | 95.4% | – |
| O=C(c1ccc(OCCN2CCCCC2)cc1)c1c(-c2ccc(O)cc2)sc2cc(O)ccc12 [RALOXIFENE] | inactive | Non-toxic | – | inactive | – | – | – | inhibition (MCF7:5C [13]): inactive |
| N#Cc1ccc(C(=O)c2sc3cc(O)ccc3c2-c2ccc(F)cc2)cc1 | – | Non-toxic | 0.0587 µM | – | 64.2% | – | 2% | – |
| Cc1ccc(C(=O)c2c(-c3ccc(O)cc3)sc3cc(O)ccc23)cc1 | – | Non-toxic | 0.0026 µM | – | 109% | 60.2% | 11.5% | – |
| O=C(c1ccc(C(F)(F)F)cc1)c1sc2cc(O)ccc2c1-c1ccc(F)cc1 | – | Non-toxic | 0.0052 µM | inactive | 88.6% | 15.4% | – | Activity (Mus musculus): Non-toxic; Activity (T47D:A18): Active |
| Oc1ccc2c(-c3ccc(F)cc3)csc2c1 | – | – | – | – | – | – | – | EC50 (Estrogen receptor [3]): Not Active |
| O=C(c1sc2cc(O)ccc2c1-c1ccc(F)cc1)C1CC1 | – | Non-toxic | 0.0139 µM | inactive | 146% | 79.6% | – | – |
| Oc1ccc2c(-c3ccc(F)cc3)c(Oc3ccc(F)c(F)c3)sc2c1 | inactive | Non-toxic | 0.0334 µM | inactive | 84.6% | – | – | – |
| O=C(c1ccc(C(F)(F)F)cc1)c1c(-c2ccc(Cl)cc2)sc2cc(O)ccc12 | inactive | Non-toxic | 0.121 µM | inactive | – | – | – | inhibition (MCF7:5C [13]): inactive |
